Reference: ChEMBL document CHEMBL4257584, “Sterol 14α-Demethylase Structure-Based Optimization of Drug Candidates for Human Infections with the Protozoan Trypanosomatidae” (J Med Chem, 2018)
Active and inactive are the calls of the source. No cut-off for these calls is given here.

Assays:
Mus musculus [1] = test: Toxicity in Swiss Webster mouse assessed as effect on heart weight at 200 mg/kg, po administered as single dose measured after 48 hrs; type: organism-based; details: in vivo
How it was run: (§1)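 Swiss Webster mice (21–23 g, n=3) get a single oral 200 mg/kg dose, given as in the PK study. They are inspected for toxic and sub-toxic signs per OECD guidelines (behaviour, motility, neurological state, skin, fur), and body weight is tracked 0–48 h. At 48 h, mice are euthanized and organ weights are normalized to body weight. Blood is taken for haematology and plasma biochemistry.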

[2] = Half life in CD1 mouse liver microsomes at 1 uM preincubated for 5 mins followed by NADPH addition and measured by LC/MS/MS analysis; type: ADME, microsome; details: mouse, microsomes, 1 µM
[3] = Lipophilicity, log P of the compound; type: physicochemical; details: octanol/water
[4] = Drug uptake in BALB/c mouse spleen at 25 mg/kg, po via gavage measured after 4 hrs post dose by […]; type: ADME, organism-based; details: read-out: Drug uptake
How it was run: (§2)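 BALB/c mice get a single oral gavage dose of 25 mg/kg; tissues are collected 4 h post-dose. About 100 mg tissue is diluted 5-fold in PBS and homogenized. Homogenate is extracted as for plasma (ketoconazole internal standard, acetonitrile extraction) and quantified by HPLC-UV at 291 nm, 0.1 μM detection limit, n=2.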

[5] = Drug uptake in BALB/c mouse lungs at 25 mg/kg, po via gavage measured after 4 hrs post dose by […]; type: ADME, organism-based, Lung; details: read-out: Drug uptake; how it was run: as §2
Mus musculus [6] = test: Toxicity in Swiss Webster mouse assessed as effect on lung weight at 200 mg/kg, po administered as single dose measured after 48 hrs; type: organism-based; details: in vivo; how it was run: as §1
[7] = biological target: Putative lanosterol 14-alpha-demethylase (Leishmania infantum, UniProt A2TEF2); test: Binding affinity to Leishmania infantum CYP51 expressed in Escherichia coli
How it was run: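 Purified E. coli-expressed L. infantum CYP51 at 0.5 μM is titrated with ligand at 0.1–1 μM in 5 cm path cuvettes. Difference-spectrum absorbance change Δ(A430−A411) is plotted against ligand concentration. Apparent Kd comes from a Morrison (quadratic) tight-binding fit by nonlinear regression.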

Trypanosoma cruzi [8] = test: Antiparasitic activity against GFP-expressing Trypanosoma cruzi Tulahuen amastigote formss infected in cardiomyocytes assessed as reduction in rate of parasite multiplication within infected cardiomyocytes measured at 72 hrs post infection by fluorescence microscopy; type: functional, organism-based
How it was run: (§3)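 GFP-expressing trypomastigotes (Tulahuen or Y strain) infect cardiomyocyte monolayers at 10 parasites per cell, in DMEM + 10% FBS. Unbound parasites are washed off. At 24 h of infection, inhibitors at 0.5–25 nM in DMSO/DMEM are added and cultured 48 h. Read-out is at 72 h post-infection as GFP fluorescence (RFU) after PBS wash; microscopy uses paraformaldehyde fixation, DAPI and phalloidin stain. Triplicate.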

Mus musculus [9] = test: Toxicity in Swiss Webster mouse at 200 mg/kg, po administered as single dose measured after 48 hrs measured at 48 hrs post dose; type: organism-based; details: in vivo; how it was run: as §1
Mus musculus [10] = test: Toxicity in Swiss Webster mouse assessed as effect on body weight at 200 mg/kg, po administered as single dose measured after 48 hrs; type: organism-based; details: in vivo; how it was run: as §1
[11] = Drug uptake in BALB/c mouse brain at 25 mg/kg, po via gavage measured after 4 hrs post dose by […]; type: ADME, organism-based; details: read-out: Drug uptake; how it was run: as §2
Mus musculus [12] = test: Toxicity in Swiss Webster mouse assessed as effect on fur profile at 200 mg/kg, po administered as single dose measured after 48 hrs; type: organism-based; details: in vivo; how it was run: as §1
[13] = Drug uptake in BALB/c mouse liver at 25 mg/kg, po via gavage measured after 4 hrs post dose by […]; type: ADME, organism-based; details: read-out: Drug uptake; how it was run: as §2
Mus musculus [14] = test: Toxicity in Swiss Webster mouse assessed as alteration in body to organ ratio at 200 mg/kg, po administered as single dose measured after 48 hrs; type: organism-based; details: in vivo; how it was run: as §1
Trypanosoma cruzi [15] = test: Antiparasitic activity against GFP-expressing Trypanosoma cruzi Y amastigote formss infected in cardiomyocytes assessed as reduction in rate of parasite multiplication within infected cardiomyocytes measured at 72 hrs post infection by fluorescence microscopy; type: functional, organism-based; how it was run: as §3
[16] = Half life in Sprague-Dawley rat liver microsomes at 1 uM preincubated for 5 mins followed by NADPH addition and measured by LC/MS/MS analysis; type: ADME, microsome; details: microsomes, 1 µM
[17] = Half life in human liver microsomes at 1 uM preincubated for 5 mins followed by NADPH addition and measured by LC/MS/MS analysis; type: ADME, microsome; details: microsomes, 1 µM
[18] = biological target: Sterol 14-alpha demethylase (Trypanosoma cruzi (strain CL Brener)) (UniProt Q7Z1V1); test: Inhibition of Trypanosoma cruzi Y CYP51 expressed in Escherichia coli using [3-3H]-eburicol as substrate after 60 mins by LC-MS analysis
How it was run: (§4)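 Reconstituted reaction: 1 μM purified CYP51, 2 μM T. brucei NADPH-P450 reductase, 100 μM dilauroylphosphatidylcholine, isocitrate dehydrogenase/isocitrate regeneration, 50 mM K phosphate pH 7.2, 10% glycerol. [3-3H]sterol substrate at 50 μM final (eburicol for T. cruzi; obtusifoliol for T. brucei and L. infantum) with inhibitor at 1.1 μM final. Preincubate 60 s at 37 °C, start with 100 μM NADPH, run 60 min, EtOAc extraction. Gives % inhibition of 14α-demethylation, triplicate, mean ± SD.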

[19] = Drug uptake in BALB/c mouse blood at 25 mg/kg, po via gavage measured after 4 hrs post dose by […]; type: ADME, organism-based; details: read-out: Drug uptake; how it was run: as §2
Mus musculus [20] = test: Toxicity in Swiss Webster mouse assessed as effect on neurological conditions at 200 mg/kg, po administered as single dose measured after 48 hrs; type: organism-based; details: in vivo; how it was run: as §1
[21] = biological target: Putative lanosterol 14-alpha-demethylase (Leishmania infantum) (UniProt A2TEF2); test: Inhibition of Leishmania infantum CYP51 expressed in Escherichia coli using [3-3H]-obtusifoliol as substrate after 60 mins by LC-MS analysis; how it was run: as §4
[22] = Intrinsic clearance in human liver microsomes at 1 uM preincubated for 5 mins followed by NADPH addition and measured after 45 mins by LC/MS/MS analysis; type: ADME, microsome; details: read-out: CLH
[23] = biological target: Lanosterol 14-alpha-demethylase (Trypanosoma brucei brucei (strain 927/4 GUTat10.1)) (UniProt Q385E8); test: Inhibition of Trypanosoma brucei […] CYP51 expressed in Escherichia coli using [3-3H]-obtusifoliol as substrate after 60 mins by LC-MS analysis; how it was run: as §4
[24] = Intrinsic clearance in Sprague-Dawley rat liver microsomes at 1 uM preincubated for 5 mins followed by NADPH addition and measured after 45 mins by LC/MS/MS analysis; type: ADME, microsome; details: read-out: CLH
[25] = Drug uptake in BALB/c mouse heart at 25 mg/kg, po via gavage measured after 4 hrs post dose by […]; type: ADME, organism-based; details: read-out: Drug uptake; how it was run: as §2
Mus musculus [26] = test: Toxicity in Swiss Webster mouse assessed as effect on animal behavior at 200 mg/kg, po administered as single dose measured after 48 hrs; type: organism-based; details: in vivo; how it was run: as §1
Mus musculus [27] = test: Toxicity in Swiss Webster mouse assessed as effect on liver weight at 200 mg/kg, po administered as single dose measured after 48 hrs; type: organism-based; details: in vivo; how it was run: as §1
[28] = Hepatic clearance in human liver microsomes at 1 uM preincubated for 5 mins followed by NADPH addition and measured after 45 mins by LC/MS/MS analysis; type: ADME, microsome
Mus musculus [29] = test: Toxicity in Swiss Webster mouse assessed as effect on kidney weight at 200 mg/kg, po administered as single dose measured after 48 hrs; type: organism-based; details: in vivo; how it was run: as §1
Mus musculus [30] = test: Toxicity in Swiss Webster mouse assessed as effect on motility at 200 mg/kg, po administered as single dose measured after 48 hrs; type: organism-based; details: in vivo; how it was run: as §1

Chain of Lanosterol 14-alpha-demethylase (Trypanosoma brucei brucei (strain 927/4 GUTat10.1)) (Q385E8 1-481): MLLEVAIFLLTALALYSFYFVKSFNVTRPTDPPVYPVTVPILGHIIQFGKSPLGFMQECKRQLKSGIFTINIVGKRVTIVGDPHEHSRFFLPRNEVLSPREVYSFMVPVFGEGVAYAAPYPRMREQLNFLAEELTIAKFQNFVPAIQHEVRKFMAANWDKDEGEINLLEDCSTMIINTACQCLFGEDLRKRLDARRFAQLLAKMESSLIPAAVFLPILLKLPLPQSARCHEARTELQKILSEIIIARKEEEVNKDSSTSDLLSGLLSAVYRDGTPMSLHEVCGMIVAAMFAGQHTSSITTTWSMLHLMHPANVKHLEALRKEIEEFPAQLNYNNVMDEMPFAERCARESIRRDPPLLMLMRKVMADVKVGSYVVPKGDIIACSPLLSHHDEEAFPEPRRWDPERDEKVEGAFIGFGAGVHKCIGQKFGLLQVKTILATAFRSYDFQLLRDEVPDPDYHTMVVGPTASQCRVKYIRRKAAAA
Chain of Sterol 14-alpha demethylase (Trypanosoma cruzi (strain CL Brener)) (Q7Z1V1 whole entry, looked up): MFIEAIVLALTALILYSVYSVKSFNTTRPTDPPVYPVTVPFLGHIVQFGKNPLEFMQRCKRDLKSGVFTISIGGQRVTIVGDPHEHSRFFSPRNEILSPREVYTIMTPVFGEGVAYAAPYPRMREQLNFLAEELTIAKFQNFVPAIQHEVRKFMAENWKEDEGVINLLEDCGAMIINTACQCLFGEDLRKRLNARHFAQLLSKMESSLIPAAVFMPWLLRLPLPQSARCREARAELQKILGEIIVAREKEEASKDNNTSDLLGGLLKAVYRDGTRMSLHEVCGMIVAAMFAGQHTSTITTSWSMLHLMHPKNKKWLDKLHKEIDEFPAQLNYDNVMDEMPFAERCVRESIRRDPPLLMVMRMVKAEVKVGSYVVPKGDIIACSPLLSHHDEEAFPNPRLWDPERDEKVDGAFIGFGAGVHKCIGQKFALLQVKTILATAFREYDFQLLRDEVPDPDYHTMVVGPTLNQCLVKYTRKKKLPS
Chain of Putative lanosterol 14-alpha-demethylase (A2TEF2 whole entry): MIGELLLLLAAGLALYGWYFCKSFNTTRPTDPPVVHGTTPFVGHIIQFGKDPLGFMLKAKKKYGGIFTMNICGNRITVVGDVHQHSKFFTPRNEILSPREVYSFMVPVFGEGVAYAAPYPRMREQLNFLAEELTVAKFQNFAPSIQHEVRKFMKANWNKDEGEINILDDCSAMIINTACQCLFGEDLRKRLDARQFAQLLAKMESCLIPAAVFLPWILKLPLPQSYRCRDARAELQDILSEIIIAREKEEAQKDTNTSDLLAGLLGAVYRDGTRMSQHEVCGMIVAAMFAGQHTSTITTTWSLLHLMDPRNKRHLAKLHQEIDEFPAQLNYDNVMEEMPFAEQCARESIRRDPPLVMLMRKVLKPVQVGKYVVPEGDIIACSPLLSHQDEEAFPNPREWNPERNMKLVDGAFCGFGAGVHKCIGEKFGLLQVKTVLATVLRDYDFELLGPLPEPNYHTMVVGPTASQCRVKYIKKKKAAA
Chain of Putative lanosterol 14-alpha-demethylase (Leishmania infantum) (A2TEF2 1-480): as the sequence (A2TEF2 whole entry) above

Structure (SMILES): O=C(N[C@@H](Cn1ccnc1)c1c(F)cc(-c2ccc(F)cc2)cc1F)c1ccc(-c2nnc(-c3ccccc3)o2)cc1
- Activity (Mus musculus [1]): Non-Toxic
- t1/2 [2]: 23 min
- logP [3]: 5.6
- concentration at 4 h [4]: 63 µM
- concentration at 4 h [5]: 57 µM
- Activity (Mus musculus [6]): Non-Toxic
- Kd [7]: 24 nM
- EC50 (Trypanosoma cruzi [8]): 0.5 nM
- NOAEL (Mus musculus [9]): > 200 mg/kg
- Activity (Mus musculus [10]): Non-Toxic
- concentration at 4 h [11]: 3 µM
- Activity (Mus musculus [12]): Non-Toxic
- concentration at 4 h [13]: 120 µM
- Activity (Mus musculus [14]): Non-Toxic
- EC50 (Trypanosoma cruzi [15]): 1 nM
- t1/2 [16]: 50 min
- t1/2 [17]: 64 min
- inhibition [18]: Active
- concentration at 4 h [19]: 25 µM
- Activity (Mus musculus [20]): Non-Toxic
- inhibition [21]: Active
- CLint scaled at 1 µM [22]: 19.4 mL/min/kg
- inhibition [23]: Active
- CLint scaled at 1 µM [24]: 55.8 mL/min/kg
- concentration at 4 h [25]: 56 µM
- Activity (Mus musculus [26]): Non-Toxic
- Activity (Mus musculus [27]): Non-Toxic
- CLhep predicted at 1 µM [28]: 10.1 mL/min/kg
- Activity (Mus musculus [29]): Non-Toxic
- Activity (Mus musculus [30]): Non-Toxic
